Results of several laboratories.
Target: Serine/threonine-protein kinase Chk1 (CHEK1, Homo sapiens, UniProt O14757)
Sequence (O14757 1-476, as in one of the studies): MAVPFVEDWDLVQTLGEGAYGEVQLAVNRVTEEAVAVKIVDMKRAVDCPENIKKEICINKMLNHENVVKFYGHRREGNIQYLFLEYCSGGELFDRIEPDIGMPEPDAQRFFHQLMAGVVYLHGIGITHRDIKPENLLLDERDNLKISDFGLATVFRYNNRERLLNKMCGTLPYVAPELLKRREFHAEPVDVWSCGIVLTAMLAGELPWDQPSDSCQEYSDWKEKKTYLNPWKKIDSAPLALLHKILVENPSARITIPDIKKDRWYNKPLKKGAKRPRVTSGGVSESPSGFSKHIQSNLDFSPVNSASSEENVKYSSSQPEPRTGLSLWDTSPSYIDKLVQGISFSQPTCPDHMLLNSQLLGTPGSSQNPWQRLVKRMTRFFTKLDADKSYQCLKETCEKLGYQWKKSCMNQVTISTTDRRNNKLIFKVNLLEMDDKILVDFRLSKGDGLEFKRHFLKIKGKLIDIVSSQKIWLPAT

COc1cc(Nc2cnc(C#N)c(O[C@H](C)CN(C)C)n2)ncc1-c1cnn(C)c1
remaining activity (enzyme activity; inhibitor; radiometric; 1 µM): 17%

N#CCCc1ccc2c(c1)-c1[nH]c3ccc([N+](=O)[O-])cc3c1CC(=O)N2
remaining signal (cell-free assay; 0.5 µM): 45.1%

COc1ccc2cc(OCC3(C(=O)O)CN(C(=O)c4ccc(F)cc4)C3)ccc2c1
remaining binding (cell-free assay; competition with immobilised ligand; 1 µM): 87%

Nc1nc(Nc2ccccc2)sc1C(=O)c1c(F)cccc1F
remaining activity (enzyme activity; inhibitor; 10 µM): 86%

Cc1ccc(C(=O)NCc2ccsc2)cc1C#Cc1cn(C(C)C)c2ncnc(N)c12
activity vs control (enzyme activity; inhibitor; 1 µM): 87%

N#CC1(c2ccccn2)CCN(Cc2cc(C(=O)N3CCCC3)c(=O)n3ccccc23)CC1
remaining binding (cell-free assay; competition with immobilised ligand; 1 µM): 90%

Clc1ccc(Nc2nnc(Cc3ccncc3)c3ccccc23)cc1
remaining signal (cell-free assay; 0.5 µM): 96.5%

COc1cc(/C=C/C(=O)CC(=O)/C=C/c2ccc(O)c(OC)c2)ccc1O
activity vs control (enzyme activity; inhibitor; 1 µM): 57%

CC(C)(C)c1nc(-c2cccc(NS(=O)(=O)c3c(F)cccc3F)c2F)c(-c2ccnc(N)n2)s1
remaining activity (enzyme activity; inhibitor; radiometric; 1 µM): 100%

Nc1c(C(=O)NCc2ccc(C(=O)NCCCC3CCCCC3)cc2)cnn1-c1ccccc1
remaining binding (cell-free assay; competition with immobilised ligand; 0.1 µM): 100%

C[C@@H]1CCN(C(=O)CC#N)C[C@@H]1N(C)c1ncnc2[nH]ccc12
remaining signal (cell-free assay; inhibitor; 0.5 µM): 94.1%

C[C@@H](c1cccc(C#N)c1)n1cc(Cl)cc(C(N)=O)c1=N
remaining binding (cell-free assay; competition with immobilised ligand; 1 µM): 100%

FC(F)c1nc2ccccc2n1-c1nc(N2CCOCC2)nc(N2CCOCC2)n1
remaining activity (enzyme activity; inhibitor; 10 µM): 90%

COc1cc(Cl)c(C(=O)N[C@@H](CN[C@H]2CC[C@@H](N)CC2)Cc2ccc(C#N)cc2)cc1-c1ccc(CN[C@H](C)c2ccc(C)cc2)o1
remaining activity (enzyme activity; inhibitor; 1 µM): 100%

COCCOc1nc(-c2ccc(Cl)nc2)nc2c1CN(C(=O)c1ncn3ccccc13)CC2
remaining binding (cell-free assay; competition with immobilised ligand; 0.1 µM): 100%

Nc1nc(NC2CCCCC2)sc1C(=O)c1ccccc1
remaining activity (enzyme activity; inhibitor; 10 µM): 96%

O=C1Nc2ccc(Cl)cc2C1=Cc1cc(Cl)c(O)c(Cl)c1
remaining signal (cell-free assay; 0.5 µM): 86.4%

Cc1cc(NC(=O)c2cccc3cc(-c4cccc5[nH]nc(N)c45)ccc23)ccc1F
activity vs control (enzyme activity; inhibitor; 0.1 µM): 96%

CN(C)CC#Cc1ccc(OCCCc2sc(N3CCc4cccc(C(=O)Nc5nc6ccccc6s5)c4C3)nc2C(=O)O)c(F)c1
remaining binding (cell-free assay; competition with immobilised ligand; 1 µM): 89%

Cc1cnc(NC2CCOCC2)nc1-n1cnc(C(=O)NC(CN)c2cc(F)cc(Cl)c2)c1 (stereo not drawn)
remaining activity (enzyme activity; inhibitor; radiometric; 1 µM): 35%

C[C@@]1(Cc2ccc(C#N)cc2)C(=O)N(c2cc(Cl)cc(Cl)c2)c2ncc(C(=O)NC3(c4nc(C5CCC5)no4)CC3)n21
remaining binding (cell-free assay; competition with immobilised ligand; 1 µM): 90%

CC(C)(O)[C@H]1CC[C@H](Nc2ccc3ncc(-c4cccc(C(F)(F)F)c4)n3n2)CC1
remaining activity (enzyme activity; inhibitor; 1 µM): 94.2%

O=C1NC(=O)c2cc(Nc3ccc(F)cc3)c(Nc3ccc(F)cc3)cc21
remaining signal (cell-free assay; 0.5 µM): 104%

O=C(Nc1cnn(-c2csc(C(=O)NC3COC3)c2)c1)Nc1c(F)cccc1Cl
remaining activity (enzyme activity; inhibitor; 5 µM): 141%
